Measured values as given in ChEMBL document CHEMBL4425098, “Thiolactomycin-Based Inhibitors of Bacterial β-Ketoacyl-ACP Synthases with in Vivo Activity” (J Med Chem, 2016).
≈ marks a conversion by molar mass, not a printed value. Calls of active or inactive are those of the source. The rule behind the calls is not given here.

What was measured:
[1] = target: 3-oxoacyl-[acyl-carrier-protein] synthase 2 (Staphylococcus aureus, UniProt Q5TKS0, C165Q); test: Binding affinity to Staphylococcus aureus FabF C165Q mutant expressed in Escherichia coli BL21 (DE3) PlysS cells by intrinsic tryptophan fluorescence quenching-based fluorimetric method
Procedure, shortened: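 Kd by quenching of intrinsic tryptophan fluorescence (excitation 280 nm, emission 337 nm). Inhibitor stocks in DMSO or buffer were titrated into 1 μM His-tag-purified enzyme in 50 mM Tris-HCl, 150 mM NaCl, 1 mM DTT, pH 8.5. mtFabB was expressed in M. smegmatis MC²155; saFabF was expressed in E. coli BL21(DE3) pLysS.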

[2] = tested on: Staphylococcus aureus; test: Antibacterial activity against methicillin-resistant Staphylococcus aureus BAA 1762 after 18 to 24 hrs by Alamar blue dye-based colorimetric assay; type: functional
[3] = tested on: Francisella tularensis; test: Antibacterial activity against Francisella tularensis LVS after 18 to 24 hrs by Alamar blue dye-based colorimetric assay; type: functional
[4] = target: T1, 3-oxoacyl-[acyl-carrier-protein] synthase 2 (Staphylococcus aureus, UniProt Q5TKS0); test: Binding affinity to Staphylococcus aureus wild type FabF expressed in Escherichia coli BL21 (DE3) PlysS cells by intrinsic tryptophan fluorescence quenching-based fluorimetric method
T1 sequence (Q5TKS0 whole entry): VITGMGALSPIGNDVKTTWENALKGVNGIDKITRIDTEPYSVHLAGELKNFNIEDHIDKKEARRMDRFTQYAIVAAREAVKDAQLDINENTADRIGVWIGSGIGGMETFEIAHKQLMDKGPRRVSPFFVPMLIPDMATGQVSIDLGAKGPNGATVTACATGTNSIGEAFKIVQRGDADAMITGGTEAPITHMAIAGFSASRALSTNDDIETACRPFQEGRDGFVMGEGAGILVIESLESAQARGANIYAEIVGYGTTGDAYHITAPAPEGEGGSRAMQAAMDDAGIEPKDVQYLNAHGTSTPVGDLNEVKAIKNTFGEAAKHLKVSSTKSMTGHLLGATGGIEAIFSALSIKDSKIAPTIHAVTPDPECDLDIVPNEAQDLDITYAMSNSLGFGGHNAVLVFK

[5] = tested on: Staphylococcus aureus; test: Antibacterial activity against methicillin-sensitive Staphylococcus aureus RN4220 after 18 to 24 hrs by Alamar blue dye-based colorimetric assay; type: functional
Procedure, shortened: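 Two-fold serial dilutions from 512 down to 0.25 μg/mL in CAMHB (microbroth dilution); incubated 37 °C for 18–24 h, then Alamar Blue added for a further 4 h. Absorbance read at 570 and 600 nm; percent growth reduction plotted against concentration, MIC90 from non-linear regression; growth and MICs confirmed by optical density.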

[6] = tested on: Staphylococcus aureus; test: Antibacterial activity against methicillin-resistant Staphylococcus aureus BAA 1762 infected in Swiss Webster mouse assessed as increase in survival rate at 100 mg/kg, sc administered 1 and 25 hrs post infection measured twice a day for 5 days relative to vehicle-treated control; type: functional, organism-based
Procedure, shortened: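 Mice made neutropenic with cyclophosphamide 4 days and 1 day before infection. MRSA BAA 1762 was given IP as 0.5 mL of 5×10⁷ cells/mL in BHI. Analogues in water/ethanol, or vancomycin in water, were dosed SC at 100 mg/kg/inj at 1 and 25 h post infection. Survival was checked every 12 h for 5 days, n=6–7 per group. Average survival time was compared with vehicle by one-tailed t test.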

[7] = tested on: Klebsiella pneumoniae; test: Antibacterial activity against Klebsiella pneumoniae KPC2ST258 infected in Swiss Webster mouse assessed as survival time at 100 mg/kg, sc administered 1, 12 and 24 hrs post infection measured every 12 hrs for 7 days; type: functional
Procedure, shortened: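 K. pneumoniae KPC2ST258 was given IP as 5×10⁶ cfu in BHI broth. Drugs in saline/PEG400/ethanol (40/20/40) were injected SC at 100 mg/kg/inj at 1, 12 and 24 h post infection. Mice were checked every 12 h for 7 days, n=8–10 per group. Average survival time was compared with vehicle by one-tailed t test.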

[8] = tested on: THP-1; test: Cytotoxicity against human THP1 cells at < 100 ug/ml after 2 days by Alamar blue assay; type: cell-based; details: thp-1, 48 h
[9] = tested on: Mycobacterium tuberculosis; test: Antibacterial activity against Mycobacterium tuberculosis H37Rv after 6 days by Alamar blue dye-based colorimetric assay; type: functional; details: 144 h
Procedure, shortened: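 M. tuberculosis H37Rv grown to early-mid log phase in Middlebrook 7H9 with 10% OADC and 0.05% Tween 80, added to 1:2 serial compound dilutions, and grown for 6 days at 37°C. Alamar blue then added for a further 24 h. MIC taken as the concentration preventing visible growth and Alamar blue reduction in all replicates.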

[10] = tested on: Burkholderia pseudomallei; test: Antibacterial activity against Burkholderia pseudomallei after 18 to 24 hrs by Alamar blue dye-based colorimetric assay; type: functional
[11] = tested on: Yersinia pestis; test: Antibacterial activity against Yersinia pestis A1122 after 18 to 24 hrs by Alamar blue dye-based colorimetric assay; type: functional
[12] = tested on: Mycobacterium tuberculosis; test: Binding affinity to Mycobacterium tuberculosis wild type FabB expressed in Mycobacterium smegmatis MC2 155 by WaterLOGSY-based competition assay

C=C/C(C)=C/[C@@]1(C)SC(=O)C(C)=C1O [THIOLACTOMYCIN] was tested, and the Kd [1] was 88 µM, the MIC90 [2] was 75 µg/mL (≈ 357 µM) and the MIC90 [3] was 2.8 µg/mL (≈ 13.3 µM). The Kd [4] was 107 µM, the MIC90 [5] was 75 µg/mL (≈ 357 µM) and the Activity [6] was “Active”. The MSD [7] was 3.25 days, the Activity [8] was “Non-Toxic” and the MIC90 [9] was 3.1 µg/mL (≈ 14.7 µM). The MIC [10] was 8 µg/mL (≈ 38 µM), the MIC90 [11] was 8 µg/mL (≈ 38 µM) and the Activity [12] was “inactive”.
